Converted amounts (≈) assume the structure as drawn.
Tests used:
COLO 205 = assay: Growth inhibition of human COLO205 cells; type: functional; conditions: for EC50: read-out: ED50 (the source's name)
KB = assay: Growth inhibition of human KB cells; type: functional; conditions: read-out: ED50 (the source's name)
Outline: (§1)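 In-house cytotoxicity assay following an NCI protocol, run on a panel of human tumour lines: KB nasopharyngeal epidermoid carcinoma and HCT-8 ileocecal adenocarcinoma. Potency is reported as ED50 in µg/mL.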

SK-MEL-5 = assay: Growth inhibition of human SK-MEL-5 cells; type: functional; conditions: for EC50: read-out: ED50 (the source's name)
Outline: (§2)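 Tested at the NCI in its human disease-oriented in vitro screen of 60 tumour cell lines, following the Monks et al. methods. Activity is expressed as GI50, given as log molar values.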

HCT-8 = assay: Growth inhibition of human HCT8 cells; type: functional; conditions: read-out: ED50 (the source's name); outline: as §1
U-251 = assay: Growth inhibition of human U251 cells; type: functional; outline: as §2
KM-20L2 = assay: Growth inhibition of human KM20L2 cells; type: functional
NCI-H322M = assay: Growth inhibition of human NCI-H322M cells; type: functional
SR = assay: Growth inhibition of human SR cells; type: functional; outline: as §2
HOP-62 = assay: Growth inhibition of human HOP62 cells; type: functional
TK-10 = assay: Growth inhibition of human TK10 cells; type: functional; outline: as §2
[1] = Growth inhibition of human DMS144 cells; type: functional
CCRF-CEM = assay: Growth inhibition of human CCRF-CEM cells; type: functional
KM12 = assay: Growth inhibition of human KM12 cells; type: functional
Malme-3M = assay: Growth inhibition of human MALME-3M cells; type: functional
DMS-273 = assay: Growth inhibition of human DMS273 cells; type: functional
[2] = Growth inhibition of human OVACR8 cells; type: functional
SNB-75 = assay: Growth inhibition of human SNB75 cells; type: functional; outline: as §2
[3] = Growth inhibition of human LXFL529 cells; type: functional; conditions: LXFL 529
HCC 2998 = assay: Growth inhibition of human HCC2998 cells; type: functional
[4] = Growth inhibition of human OVACR5 cells; type: functional
SN12C = assay: Growth inhibition of human SN12C cells; type: functional; outline: as §2
[5] = Growth inhibition of human […] cells; type: functional
M14 = assay: Growth inhibition of human M14 cells; type: functional
[6] = Growth inhibition of human RPMI8266 cells; type: functional
NCI-H226 = assay: Growth inhibition of human NCI-H226 cells; type: functional
SF-539 = assay: Growth inhibition of human SF539 cells; type: functional; outline: as §2
HT-29 = assay: Growth inhibition of human HT29 cells; type: functional
NCI-H522 = assay: Growth inhibition of human NCI-H522 cells; type: functional
LOX IMVI = assay: Growth inhibition of human LOX IMVI cells; type: functional
DLD-1 = assay: Growth inhibition of human DLD1 cells; type: functional
HCT-116 = assay: Growth inhibition of human HCT116 cells; type: functional
SK-MEL-28 = assay: Growth inhibition of human SK-MEL-28 cells; type: functional; outline: as §2
SK-OV-3 = assay: Growth inhibition of human SK-OV-3 cells; type: functional; outline: as §2
UACC-62 = assay: Growth inhibition of human UACC62 cells; type: functional; outline: as §2
SF-268 = assay: Growth inhibition of human SF268 cells; type: functional; outline: as §2
MOLT-4 = assay: Growth inhibition of human MOLT4 cells; type: functional
A549 = assay: Growth inhibition of human A549 cells; type: functional
IGROV-1 = assay: Growth inhibition of human IGROV1 cells; type: functional
M19-MEL = assay: Growth inhibition of human M19-MEL cells; type: functional
NCI-H460 = assay: Growth inhibition of human NCI-H460 cells; type: functional
SK-MEL-2 = assay: Growth inhibition of human SK-MEL-2 cells; type: functional; outline: as §2
ACHN = assay: Growth inhibition of human ACHN cells; type: functional
K562 = assay: Growth inhibition of human K562 cells; type: functional
SNB-19 = assay: Growth inhibition of human SNB19 cells; type: functional; outline: as §2
UO-31 = assay: Growth inhibition of human UO31 cells; type: functional; outline: as §2
[7] = Growth inhibition of human HL60(TB) cells; type: functional, HL-60(TB); conditions: HL-60
HCT-15 = assay: Growth inhibition of human HCT15 cells; type: functional
SW-620 = assay: Growth inhibition of human SW620 cells; type: functional; outline: as §2
HOP-92 = assay: Growth inhibition of human HOP92 cells; type: functional
786-0 = assay: Growth inhibition of human 786-0 cells; type: functional
HOP-18 = assay: Growth inhibition of human HOP18 cells; type: functional

COc1ccc2c3c([nH]c2c1)C(=O)C(C)=CC3=O
EC50 (COLO 205): 4.51 µg/mL (≈ 18.7 µM) | EC50 (KB): 4.51 µg/mL (≈ 18.7 µM) | EC50 (SK-MEL-5): 3.92 µg/mL (≈ 16.2 µM) | EC50 (HCT-8): 5.09 µg/mL (≈ 21.1 µM)

COc1cc(Cn2c3ccccc3c3cc(C)cc(OC)c32)cc2c1[nH]c1ccccc12
GI50 (U-251): 25.1 µM | GI50 (KM-20L2): 15.5 µM | GI50 (NCI-H322M): 25.1 µM | GI50 (SR): 16.6 µM | GI50 (COLO 205): 25.1 µM | GI50 (HOP-62): 6.61 µM | GI50 (TK-10): 25.1 µM | GI50 [1]: 20 µM | GI50 (CCRF-CEM): 12 µM | GI50 (KM12): 10.2 µM | GI50 (Malme-3M): 25.1 µM | GI50 (SK-MEL-5): 25.1 µM | GI50 (DMS-273): 15.1 µM | GI50 [2]: 10.5 µM | GI50 (SNB-75): 22.9 µM | GI50 [3]: 17 µM | GI50 (HCC 2998): 25.1 µM | GI50 [4]: 25.1 µM | GI50 (SN12C): 25.1 µM | GI50 [5]: 10.2 µM | GI50 (M14): 6.31 µM | GI50 [6]: 25.1 µM | GI50 (NCI-H226): 17 µM | GI50 (SF-539): 9.77 µM | GI50 (HT-29): 17 µM | GI50 (NCI-H522): 5.37 µM | GI50 (LOX IMVI): 8.13 µM | GI50 (DLD-1): 25.1 µM | GI50 (HCT-116): 25.1 µM | GI50 (SK-MEL-28): 25.1 µM | GI50 (SK-OV-3): 25.1 µM | GI50 (UACC-62): 15.1 µM | GI50 (SF-268): 17.4 µM | GI50 (MOLT-4): 8.51 µM | GI50 (A549): 23.4 µM | GI50 (IGROV-1): 25.1 µM | GI50 (M19-MEL): 25.1 µM | GI50 (NCI-H460): 10.7 µM | GI50 (SK-MEL-2): 25.1 µM | GI50 (ACHN): 12.3 µM | GI50 (K562): 9.77 µM | GI50 (SNB-19): 25.1 µM | GI50 (UO-31): 25.1 µM | GI50 [7]: 12.3 µM | GI50 (HCT-15): 17 µM | GI50 (SW-620): 13.5 µM | GI50 (HOP-92): 5.37 µM | GI50 (786-0): 25.1 µM

COc1ccc2c3c([nH]c2c1)C(=O)C=C(C)C3=O
EC50 (COLO 205): > 20 µg/mL | EC50 (KB): > 20 µg/mL | EC50 (SK-MEL-5): 7.25 µg/mL (≈ 30.1 µM) | EC50 (HCT-8): > 20 µg/mL

CC(C)=CCCC1(C)C=Cc2c(c(C)cc3c2[nH]c2cc(O)ccc23)O1 (stereo not given)
GI50 (NCI-H522): 6.76 µM | GI50 (MOLT-4): 0.00324 µM | TGI (MOLT-4; read-out: pTGI): > 25.1 µM | GI50 (HOP-18): 7.41 µM
